High-throughput results from PubChem BioAssay.
ERAP1 HTS inh = human ERAP1 aminopeptidase inhibitors, primary screen, biochemical, single point, plate reader; Endoplasmic reticulum aminopeptidase 1 (Homo sapiens), Q9NZ08; recombinant ERAP1, Leu-AMC fluorescence, 60 min; inhibition, % at 10.7 µM; actives 0.15% (n = 340,000);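 active means mean replicate inhibition of at least 30%, or all replicates individually reaching that 30% level; inactive means mean below 30% and not every replicate reaching it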;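 further: 0% = neutral control wells and 100% = L-leucinethiol positive control wells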
Target sequence (Q9NZ08 whole entry, looked up): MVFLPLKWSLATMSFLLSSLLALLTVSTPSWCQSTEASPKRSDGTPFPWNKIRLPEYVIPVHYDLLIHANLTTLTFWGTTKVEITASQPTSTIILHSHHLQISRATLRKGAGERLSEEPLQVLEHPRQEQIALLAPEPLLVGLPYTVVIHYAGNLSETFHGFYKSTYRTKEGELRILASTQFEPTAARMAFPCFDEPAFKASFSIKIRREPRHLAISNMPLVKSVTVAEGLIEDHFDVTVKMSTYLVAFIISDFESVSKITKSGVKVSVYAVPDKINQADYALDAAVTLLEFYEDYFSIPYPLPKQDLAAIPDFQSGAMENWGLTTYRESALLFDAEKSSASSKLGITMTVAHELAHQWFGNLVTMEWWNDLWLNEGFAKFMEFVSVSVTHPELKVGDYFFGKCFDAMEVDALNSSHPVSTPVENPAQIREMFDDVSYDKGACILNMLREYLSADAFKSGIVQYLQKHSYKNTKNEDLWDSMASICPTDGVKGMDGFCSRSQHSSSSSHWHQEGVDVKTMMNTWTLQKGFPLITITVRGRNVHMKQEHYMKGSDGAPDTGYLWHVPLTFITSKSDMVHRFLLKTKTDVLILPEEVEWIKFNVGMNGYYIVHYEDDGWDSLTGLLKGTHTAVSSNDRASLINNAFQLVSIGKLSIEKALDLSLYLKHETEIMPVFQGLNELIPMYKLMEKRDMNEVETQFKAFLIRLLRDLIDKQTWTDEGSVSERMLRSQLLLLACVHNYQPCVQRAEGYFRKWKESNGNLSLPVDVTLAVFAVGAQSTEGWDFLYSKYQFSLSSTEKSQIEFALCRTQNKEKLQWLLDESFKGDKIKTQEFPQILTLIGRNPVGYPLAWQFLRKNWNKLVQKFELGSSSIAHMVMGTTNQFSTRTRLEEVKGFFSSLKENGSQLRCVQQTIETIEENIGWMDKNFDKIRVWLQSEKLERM
Ecoli rRNA inh = reduced GFP signal of wild-type E. coli, primary screen, bacterial rRNA inhibitor project, GFP/RFP fluorescence, OD600, single point; actives 1.6% (n = 350,000); GFP signal change (wild-type ribosome), % (concentration not given with the values); AID 720706, 2013; E. coli WT GFP vs humanized-ribosome RFP mutants, 24 h; hits give low values; DMSO median 0, no signal -100;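 active means significant combined selectivity score with lowered wild-type GFP, culture density cut under 30%, mutant RFP and density less affected; inactive means any of these conditions unmet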
PGC1a acetyl inh = inhibitors of PGC1a acetylation signal, primary screen, cell-based, U2OS, AlphaScreen, inhibitor mode; AlphaScreen anti-acetyl-lysine; with virally co-expressed GCN5 acetyltransferase; inhibition, % at 15.6 µM; actives 0.17% (n = 350,000); AID 651687, 2012;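 active means every replicate shows inhibition of at least 40%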;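 further: 0% = neutral control wells and 100% = positive control wells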
CASP6 VEID inh = human caspase-6 inhibitors, primary screen, biochemical, VEID-R110 fluorescence, single point, set 2; P55212; purified caspase-6, Z-VEID-R110 cleavage fluorescence; inhibition, % at 12.5 µM; actives 0.53% (n = 350,000); AID 686996, 2013;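 active means mean inhibition across replicates at least about 35%, with every replicate also reaching that limit, limit read from the data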;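 further: 0% = median of neutral control wells and 100% = no fluorescence left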
ARNT-TACC3 inh = disruptors of ARNT/TACC3 protein interaction, primary screen, biochemical, AlphaScreen, single concentration. AlphaScreen His-ARNT PAS-B/GST-TACC3 binding, luminescence; TACC3 fragment carries E629A point mutation. actives 0.66% (n = 390,000). inhibition, % at 9.99 µM;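 active means mean inhibition of replicates at least 50% and at least half of replicates each reaching 50%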;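 further: 0% = complete ARNT plus TACC3 wells and 100% = ARNT alone without TACC3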
S100A4 MyoIIA = inhibitors of S100A4-myosin IIA peptide binding, primary screen, biochemical, fluorescence polarization, TAMRA-MyoIIA peptide | AID 652163, 2013 | inhibition, % at 10.7 µM | actives 0.14% (n = 360,000) | Protein S100-A4 (Homo sapiens), P26447;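 active means mean inhibition of at least 70% across replicates, with every replicate also reaching that level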
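Compound dosing: one dose per compound; test system: human S100A4 monomer with TAMRA-labelled myosin IIA peptide; probe or stimulus: TAMRA-labelled myosin IIA heavy-chain peptide probe, 5 nM; medium: HEPES buffer with Ca2+, pH 7.2; schedule: 5 min incubation before reading; benchmarks: neutral control DMSO, positive control TFP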
Active calls of the source: *. Rows were chosen to be rich in hits. Some 2.4% of all compounds tested hit in one or more screens of this group.

Cc1cc(NC(=O)NCc2ccccc2)c(=O)n(Cc2ccc(F)cc2)c1 was read as ERAP1 HTS inh 0, Ecoli rRNA inh 2, CASP6 VEID inh 1, ARNT-TACC3 inh 48* and S100A4 MyoIIA -7.
Cc1noc(C)c1NC(=O)Nc1ccc2c(c1)CC(=O)N([C@@H](C)CO)C[C@@H](C)[C@H](CN(C)C)O2 was read as ERAP1 HTS inh 2, Ecoli rRNA inh 5, PGC1a acetyl inh 3, CASP6 VEID inh 1, ARNT-TACC3 inh 11 and S100A4 MyoIIA 44.
O=C1NC(=O)/C(=C/c2cccc3ccccc23)S1 was read as ERAP1 HTS inh -1, Ecoli rRNA inh -44, PGC1a acetyl inh -6, CASP6 VEID inh 9, ARNT-TACC3 inh 23 and S100A4 MyoIIA 23.
For CC1=CCC2C(=O)N(c3cccc(C(=O)NCc4ccccc4)c3)C(=O)C2C1 (stereo not drawn) the results were ERAP1 HTS inh 0, Ecoli rRNA inh -3, PGC1a acetyl inh 63*, CASP6 VEID inh 1, ARNT-TACC3 inh 1 and S100A4 MyoIIA -5.
NC(=O)Cn1cc(C(=O)C(=O)N2CCOCC2)c2ccccc21 was read as ERAP1 HTS inh -1, Ecoli rRNA inh 14, CASP6 VEID inh 45*, ARNT-TACC3 inh -25 and S100A4 MyoIIA -7.
For C#CC(=O)N(c1cc(OC)ccc1OC)C(C(=O)NC1CCCC1)c1cccs1 (stereo not drawn) the results were PGC1a acetyl inh 88* and ARNT-TACC3 inh 11.
Screening C[C@@H]1CN([C@H](C)CO)C(=O)c2cc(NC(=O)Nc3cccc4ccccc34)ccc2O[C@@H](C)CCCCO[C@@H]1CN(C)S(=O)(=O)c1ccc(F)cc1 returned ERAP1 HTS inh 0, Ecoli rRNA inh 4, PGC1a acetyl inh -14, CASP6 VEID inh 3, ARNT-TACC3 inh 10 and S100A4 MyoIIA -24.
CCOc1ccc(OCc2ccc(C(=O)NN=Cc3ccc[nH]3)cc2)cc1 was read as ERAP1 HTS inh 0, Ecoli rRNA inh 11, PGC1a acetyl inh 47*, CASP6 VEID inh -4, ARNT-TACC3 inh 2 and S100A4 MyoIIA 3.
COc1ccccc1-c1nnc(NC(=O)c2ccc(S(=O)(=O)N3CCOCC3)cc2)o1 was read as ERAP1 HTS inh -4, Ecoli rRNA inh -4, CASP6 VEID inh -1, ARNT-TACC3 inh 46* and S100A4 MyoIIA -1.
CC(=O)NCCCC(=O)NN1C(=S)N(Cc2ccccc2)C(=O)C1CC(=O)Nc1cccc(C)c1 (stereo not drawn) was read as ERAP1 HTS inh -4, Ecoli rRNA inh -22*, PGC1a acetyl inh 5, CASP6 VEID inh 0, ARNT-TACC3 inh -2 and S100A4 MyoIIA 9.
COc1ccc(N2CCN(C(=O)c3oc4ccccc4c3C)CC2)cc1 was read as ERAP1 HTS inh -2, Ecoli rRNA inh -38*, PGC1a acetyl inh -21, CASP6 VEID inh 2, ARNT-TACC3 inh 8 and S100A4 MyoIIA 29.
For COC(=O)C1=COC(OC2OC(CO)C(O)C(O)C2O)C2C1C=CC2(O)CO (stereo not drawn) the results were ERAP1 HTS inh 2, PGC1a acetyl inh 3, CASP6 VEID inh 48*, ARNT-TACC3 inh -36 and S100A4 MyoIIA 0.
For C[C@H](CO)N1C[C@H](C)[C@@H](CN(C)C(=O)NC2CCCCC2)Oc2ccc(NC(=O)CCN3CCOCC3)cc2CC1=O the results were ERAP1 HTS inh -1, Ecoli rRNA inh 1, PGC1a acetyl inh -3, CASP6 VEID inh 1 and S100A4 MyoIIA 15.
Screening O=C(NCC[C@H]1CC[C@@H](NC(=O)C2CCC2)[C@H](CO)O1)c1ccc(F)cc1 returned ERAP1 HTS inh 2, Ecoli rRNA inh 2, PGC1a acetyl inh -7, CASP6 VEID inh 4, ARNT-TACC3 inh 7 and S100A4 MyoIIA 5.
For O=c1[nH]c(/C=C/c2ccccn2)nc2ccccc12 the results were ERAP1 HTS inh -1, Ecoli rRNA inh 5, PGC1a acetyl inh 0, CASP6 VEID inh 2, ARNT-TACC3 inh 8 and S100A4 MyoIIA 2.
`O=C(Nc1nnc(-c2ccncc2)o1)c1cccc(N2C(=O)CCC2=O)c1` gave ERAP1 HTS inh 3, Ecoli rRNA inh 6, PGC1a acetyl inh 8, CASP6 VEID inh -4 and S100A4 MyoIIA -5.
For C=C(C)Cn1c(SCCN2CCOCC2)nc2c1c(=O)[nH]c(=O)n2C the results were PGC1a acetyl inh 6 and ARNT-TACC3 inh -6.
CN1C(=O)c2cc(NC(=O)Cc3cccs3)ccc2OC[C@H]2O[C@H](CC(=O)N[C@H]3CCN(Cc4ccccc4)C3)CC[C@@H]21 was read as ERAP1 HTS inh 1, Ecoli rRNA inh 4, CASP6 VEID inh -8, ARNT-TACC3 inh 8 and S100A4 MyoIIA 96*.
For O=C(COc1ccccc1)NC(=S)N1CCc2ccccc21 the results were ERAP1 HTS inh 7, CASP6 VEID inh -1, ARNT-TACC3 inh 2 and S100A4 MyoIIA 0.
Screening CCOC(=O)c1c(NC(=O)C2CC(Cl)=CCC2C(=O)O)sc2c1CC(C)(C)OC2 (stereo not drawn) returned ERAP1 HTS inh -8, Ecoli rRNA inh -8, PGC1a acetyl inh -5, CASP6 VEID inh 43*, ARNT-TACC3 inh -4 and S100A4 MyoIIA 0.
`Cc1cc(=O)oc2cc(OC(C)C(=O)O)c(Cl)cc12` (stereo not drawn) gave ARNT-TACC3 inh -1.
Screening Cc1cc(C)nc(-n2nc(C)c(Sc3ccc(F)cc3)c2N)n1 returned ERAP1 HTS inh -5, Ecoli rRNA inh -40*, PGC1a acetyl inh -6, CASP6 VEID inh 0, ARNT-TACC3 inh -11 and S100A4 MyoIIA 0.
O=C1NC(Cc2ccc(O)cc2)c2nc3ccc(Br)cc3c(=O)n2-c2cc3ccccc3cc21 (stereo not drawn) was read as ERAP1 HTS inh -4, PGC1a acetyl inh -3, CASP6 VEID inh 3 and S100A4 MyoIIA 1.
`Cc1cc(N)n(-c2ccc(S(=O)(=O)c3ccc(C(C)C)cc3)cc2)n1` gave ERAP1 HTS inh -5, Ecoli rRNA inh -26*, PGC1a acetyl inh -10, CASP6 VEID inh 2, ARNT-TACC3 inh -2 and S100A4 MyoIIA 6.
COc1ccc(S(=O)(=O)CCC(=O)NCc2ccc(C)o2)cc1 was read as ERAP1 HTS inh 2, Ecoli rRNA inh 1, PGC1a acetyl inh -3, CASP6 VEID inh -3 and S100A4 MyoIIA 0.
For Cc1ccsc1/C=C1\CCC(C2CCCC2)C1=O (stereo not drawn) the results were ERAP1 HTS inh 2, Ecoli rRNA inh -23*, PGC1a acetyl inh -3, CASP6 VEID inh 0, ARNT-TACC3 inh -2 and S100A4 MyoIIA -6.
For c1n[nH]c(NC2=NCCC2)n1 the results were PGC1a acetyl inh 0 and ARNT-TACC3 inh 61*.
O=C(O)C[C@H]1C[C@H]2c3cc(NC(=O)Nc4ccccc4)ccc3O[C@H]2[C@@H](CO)O1 was read as ERAP1 HTS inh -2, Ecoli rRNA inh 1, PGC1a acetyl inh -7, CASP6 VEID inh -1, ARNT-TACC3 inh 0 and S100A4 MyoIIA 1.
